Data reported in ChEMBL document CHEMBL1133509, “Synthetic oleanane and ursane triterpenoids with modified rings A and C: a series of highly active inhibitors of nitric oxide production in mouse macrophages” (J Med Chem, 2000).
pIC50: −log10 of the molar value.

Organism: Mus musculus
Experiment: Evaluated for the inhibitory activity of (Nitric Oxide)NO production induced by interferon-gamma (IFN-gamma) in mouse macrophages(toxic to cells above 1 uM and is not active below 1 uM); Toxic; call rule not given here
Assay type: functional, cell-based

Structure (SMILES) | IC50
COC(=O)[C@]12CCC(C)(C)CC1C1=CC[C@@H]3[C@@]4(C)C=C(C=O)C(=O)C(C)(C)[C@@H]4CC[C@@]3(C)[C@]1(C)CC2 (stereo partly specified) | Toxic

Organism: Mus musculus
Experiment: Inhibition of nitric oxide (NO) production induced by interferon-gamma (IFN-gamma) in mouse macrophages
Assay type: functional
How it was run: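 Primary peritoneal macrophages from female CD-1 mice (5–10 weeks), harvested four days after i.p. injection of 4% thioglycollate broth. Seeded at 2 × 10^5 cells/well and incubated 48 h with 20 ng/mL recombinant mouse IFN-γ plus compound in DMSO (final ≤0.1%), with DMSO controls. Nitrite in supernatant measured by Griess reaction at 550 nm in triplicate against sodium nitrite standard curve. IC50 is the average of two experiments.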

Structure (SMILES) | pIC50
COC(=O)[C@]12CC[C@@H](C)[C@H](C)C1C1=CC(=O)[C@@H]3[C@@]4(C)C=CC(=O)C(C)(C)[C@@H]4CC[C@@]3(C)[C@]1(C)CC2 (stereo partly specified) | 5.05
COC(=O)[C@]12CCC(C)(C)CC1C1C(=O)C=C3[C@@]4(C)C=CC(=O)C(C)(C)[C@@H]4CC[C@@]3(C)[C@]1(C)CC2 (stereo partly specified) | 6.15
C[C@@H]1CC[C@]2(C(=O)O)CC[C@]3(C)C(=CC(=O)[C@@H]4[C@@]5(C)C=C(C#N)C(=O)C(C)(C)[C@@H]5CC[C@]43C)C2[C@H]1C (stereo partly specified) | 6.10
COC(=O)[C@]12CC[C@@H](C)[C@H](C)C1C1=CC(=O)[C@@H]3[C@@]4(C)C=C(C#N)C(=O)C(C)(C)[C@@H]4CC[C@@]3(C)[C@]1(C)CC2 (stereo partly specified) | 7.00
CC1(C)CC[C@]2(C=O)CC[C@]3(C)C(=CC(=O)[C@@H]4[C@@]5(C)C=CC(=O)C(C)(C)[C@@H]5CC[C@]43C)C2C1 (stereo partly specified) | 5.42
COC(=O)[C@]12CCC(C)(C)CC1C1C(=O)C=C3[C@@]4(C)C=C(C(N)=O)C(=O)C(C)(C)[C@@H]4CC[C@@]3(C)[C@]1(C)CC2 (stereo partly specified) | 7.00
CC(=O)OC[C@]12CCC(C)(C)CC1C1=CC(=O)[C@@H]3[C@@]4(C)C=CC(=O)C(C)(C)[C@@H]4CC[C@@]3(C)[C@]1(C)CC2 (stereo partly specified) | < 4.40
COC(=O)[C@]12CCC(C)(C)CC1C1=CC(=O)[C@@H]3[C@@]4(C)C=CC(=O)C(C)(C)[C@@H]4CC[C@@]3(C)[C@]1(C)CC2 (stereo partly specified) | 5.55
COC(=O)[C@]12CCC(C)(C)CC1C1C(=O)C=C3[C@@]4(C)C=C(C=O)C(=O)C(C)(C)[C@@H]4CC[C@@]3(C)[C@]1(C)CC2 (stereo partly specified) | 7.00
COC(=O)[C@]12CCC(C)(C)CC1C1C(=O)C[C@@H]3[C@@]4(C)C=CC(=O)C(C)(C)[C@@H]4CC[C@@]3(C)[C@]1(C)CC2 (stereo partly specified) | 4.85
CC1(C)CC[C@]2(CO)CC[C@]3(C)C(=CC(=O)[C@@H]4[C@@]5(C)C=CC(=O)C(C)(C)[C@@H]5CC[C@]43C)C2C1 (stereo partly specified) | 5.52
CC1(C)CC[C@]2(C(=O)O)CC[C@]3(C)C(=CC(=O)[C@@H]4[C@@]5(C)C=CC(=O)C(C)(C)[C@@H]5CC[C@]43C)C2C1 (stereo partly specified) | 5.96
COC(=O)[C@]12CCC(C)(C)CC1C1=CC[C@@H]3[C@@]4(C)C=CC(=O)C(C)(C)[C@@H]4CC[C@@]3(C)[C@]1(C)CC2 (stereo partly specified) | 4.51

Organism: Mus musculus
Experiment: Evaluated for the inhibitory activity of (Nitric Oxide)NO production induced by interferon-gamma (IFN-gamma) in mouse macrophages( toxic to cells above 1 uM and is not active below 1 uM); Toxic
Assay type: functional, cell-based

Structure (SMILES) | IC50
C[C@@H]1CC[C@]2(C(=O)O)CC[C@]3(C)C(=CC[C@@H]4[C@@]5(C)CC[C@H](O)C(C)(C)[C@@H]5CC[C@]43C)C2[C@H]1C (stereo partly specified) | Toxic
COC(=O)C1=C[C@]2(C)C3=CC(=O)C4C5CC(C)(C)CC[C@]5(C(=O)OC)CC[C@@]4(C)[C@]3(C)CC[C@H]2C(C)(C)C1=O (stereo partly specified) | Toxic
